In assay [1] the test system is Candida albicans. As to the kind of experiment: Antifungal activity against Candida albicans after 48 hrs by agar-based microtiter plate assay. It is filed as functional. Summed up:
(§1)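 Agar-based microtiter plate assay: spores (20 000 sp/well) applied to potato dextrose agar in wells containing serial 2-fold dilutions of test compound. Plates incubated at 24 °C; fungal growth assessed qualitatively at 48 h.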

Another assay relates to Parastagonospora nodorum. As to the kind of experiment: Antifungal activity against Septoria nodorum after 48 hrs by agar-based microtiter plate assay. It is filed as functional. Summed up: as §1
Assay [2] relates to Candida albicans. As to the kind of experiment: Antifungal activity against Candida albicans up to […] after 48 hrs by agar-based microtiter plate assay. It is filed as functional, organism-based. In outline:
as §1

Assay [3] has as its system Haemonchus contortus (nematode). As to the kind of experiment: Nematicidal activity against Haemonchus contortus.
The subject of a further assay is Bacillus subtilis. As to the kind of experiment: Antibacterial activity against Bacillus subtilis. It is filed as functional, organism-based.
Another assay concerns NS1. As to the kind of experiment: Cytotoxicity against mouse NS1 cells. It is filed as functional, cell-based.

Calls of active or inactive are those of the source. The calls are words filed in the database; no cut-off is given here.

As to `C[C@@H]1C[C@H]2O[C@@H]2/C=C\C=C\C(=O)Cc2c(Cl)c(O)cc(O)c2C(=O)O1` [RADICICOL], the LD99 with Candida albicans [1] and in the assay on Parastagonospora nodorum was 0.012 mg/mL throughout.
As to `C[C@@H]1C[C@@H]([C@H](O)CC2CC(=O)NC(=O)C2)C(=O)[C@@H](C)C1` [CYCLOHEXIMIDE], in the assay on Candida albicans [2], the outcome was inactive. In the assay on Parastagonospora nodorum, this compound displayed an LD99 of 0.0063 mg/mL.
In the case of `C[C@@H]1[C@H](O)[C@@H](C)/C=C/C=C/C=C/C=C/C=C/C=C/C=C/[C@H](O[C@@H]2O[C@H](C)[C@@H](O)[C@H](N)[C@@H]2O)C[C@@H]2O[C@](O)(C[C@@H](O)C[C@@H](O)[C@H](O)CC[C@@H](O)C[C@@H](O)CC(=O)O[C@H]1C)C[C@H](O)[C@H]2C(=O)O` [AMPHOTERICIN B], the LD99 with Candida albicans [1] and in the assay with Parastagonospora nodorum was 0.0031 mg/mL in each case.
With `CO[C@H]1OC(=O)C(c2ccccc2)=C1C(O)c1ccccc1` (stereo partly specified), the outcome (in assay [3]; with Bacillus subtilis; with NS1) was inactive.
For `CCCC[C@H]1C(=O)O[C@H](C)[C@H](NC(=O)c2cccc(NC=O)c2O)C(=O)O[C@@H](C)[C@@H]1OC(=O)CC(C)C` [ANTIMYCIN A3], the LD99 in the assay with Candida albicans [1] turned out to be 0.05 mg/mL; in the assay on Parastagonospora nodorum, 0.0002 mg/mL.
On to `CO[C@@H]1OC(=O)C(c2ccccc2)=C1C(O)c1ccccc1` (stereo partly specified), for which the outcome (in assay [3]; with Bacillus subtilis; with NS1) was inactive.
Turning to `CN(CC[C@H](N)CC(=O)N[C@@H]1C=C[C@@H](n2ccc(N)nc2=O)O[C@H]1C(=O)O)C(=N)N.Cl` [BLASTICIDIN S HCL], the LD99 in the assay on Candida albicans [1] was found to be 0.00039 mg/mL; in the assay on Parastagonospora nodorum, 0.0016 mg/mL.
Consider `O=C1OCC(Cc2ccccc2)=C1c1ccccc1` [GYMNOASCOLIDE A], for which the outcome (in assay [3]; in the assay on Bacillus subtilis; with NS1; with Candida albicans [2]) was inactive. In addition, the LD99 in the assay with Parastagonospora nodorum was 0.013 mg/mL.

Values taken from ChEMBL document CHEMBL1141776, “Gymnoascolides A-C: aromatic butenolides from an Australian isolate of the soil ascomycete Gymnoascus reessii” (2005).
